# Screens (PubChem)
# Hits are enriched below; roughly 2.3% of the tested compounds scored in any of these assays.
# OXTR potentiate: human OXTR potentiators, primary screen, fluorescence, CHO-OTR cells, Fluo-8 calcium; activation, % at 3 µM; Oxytocin receptor (Homo sapiens), P30559; Fluo-8 calcium fluorescence, potentiator mode; 0% = oxytocin EC15, 100% = EC100; AID 2445, 2010; hit rate 0.061% among 320,000;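 active = activation above that plate's cutoff, the mean activation of tested compounds plus 3 SD, cut at about 6.6% in these data, passing the limit was not always enough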
# Target sequence (P30559 whole entry, looked up): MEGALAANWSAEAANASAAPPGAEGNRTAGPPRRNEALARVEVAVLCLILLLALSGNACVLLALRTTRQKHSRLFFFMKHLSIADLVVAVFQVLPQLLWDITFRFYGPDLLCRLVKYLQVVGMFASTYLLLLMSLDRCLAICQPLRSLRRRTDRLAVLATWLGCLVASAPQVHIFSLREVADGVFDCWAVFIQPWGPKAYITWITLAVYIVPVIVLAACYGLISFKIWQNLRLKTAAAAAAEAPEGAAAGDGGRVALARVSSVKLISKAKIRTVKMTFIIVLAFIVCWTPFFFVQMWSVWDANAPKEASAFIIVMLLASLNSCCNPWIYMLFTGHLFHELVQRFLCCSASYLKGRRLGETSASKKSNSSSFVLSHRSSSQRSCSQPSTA
#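 Material: CHO-OTR cells, human receptor; compound dosing: single dose, 3.0 µM nominal final compound concentration; schedule: 6 min compound pre-incubation at room temperature, 100 s kinetic read; measured by: kinetic Fluo-8 calcium fluorescence; read-out basis: % activation vs EC15 and EC100 oxytocin; controls: EC15 oxytocin alone as 0%, 75 nM oxytocin as 100%; replicates: singlicate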
# OXTR agonist: human OXTR agonists, primary screen, fluorescence, CHO-OTR cells, Fluo-8 calcium. hit rate 0.32% among 320,000. Oxytocin receptor (Homo sapiens), P30559. activation, % at 3 µM. Fluo-8 calcium fluorescence; normalized: DMSO 0%, oxytocin 100%;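 active = activation above the mean of all tested compounds plus 3 SD, cutoff set per screening run, cut at about 20% in these data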;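 note: peak over basal fluorescence ratio from a 100 s FLIPR kinetic read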
# TAAR1 agonist: human TAAR1 agonists, primary screen, Fluo-8 calcium fluorescence, CHO RD-HGA16 cells; Trace amine-associated receptor 1 (Homo sapiens), Q96RJ0; hit rate 0.99% among 360,000; vehicle wells 0%, saturating PEA agonist 100%; activation, % at 3 µM; AID 624467, 2012;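 active = activation above the mean activation of all test compounds in the run plus 3 SD, cut at about 38% in these data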
# Target sequence (Q96RJ0 whole entry, looked up): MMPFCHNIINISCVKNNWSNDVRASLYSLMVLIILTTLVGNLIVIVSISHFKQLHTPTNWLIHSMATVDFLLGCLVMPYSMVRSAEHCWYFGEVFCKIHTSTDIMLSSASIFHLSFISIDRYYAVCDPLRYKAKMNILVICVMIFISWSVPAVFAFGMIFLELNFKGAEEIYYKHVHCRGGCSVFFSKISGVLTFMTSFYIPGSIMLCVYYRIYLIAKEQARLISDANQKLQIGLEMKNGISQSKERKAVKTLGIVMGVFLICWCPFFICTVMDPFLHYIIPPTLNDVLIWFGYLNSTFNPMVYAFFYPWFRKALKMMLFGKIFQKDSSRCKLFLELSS
#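 Assay system – CHO-derived RD-HGA16 cells with stable Gα16 and human TAAR1 · Compound dosing – one-point dosing at 3 µM (nominal) · Incubation – 17-24 h seeding, 75 min 37 °C dye, 30 min RT · Measured by – kinetic Fluo-8 calcium fluorescence · Control set – DMSO vehicle as 0%, PEA at EC100 as 100% · Repeats – single well for each compound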
# V1aR counter: agonists of human V1a receptor, primary screen, counter-screen for OXTR agonist project, fluorescence, CHO-V1R cells. activation, % at 3 µM. hit rate 0.25% among 320,000. AID 2797, 2010. Fluo-8 calcium fluorescence, agonist mode; 0% DMSO, 100% 3 nM vasopressin. Vasopressin V1a receptor (Homo sapiens), P37288;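 active = activation above the mean activation of all tested compounds plus 3 SD, per screening run, cut at about 20% in these data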;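 note: signal is peak over basal fluorescence ratio across a 100 second FLIPR read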
# TAAR1 antagonist: human TAAR1 antagonists, primary screen, Fluo-8 calcium fluorescence, CHO RD-HGA16 cells; Trace amine-associated receptor 1 (Homo sapiens), Q96RJ0; antagonist; inhibition, % at 3 µM; hit rate 1.5% among 360,000; AID 624466, 2012;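 active = inhibition above a per-plate cutoff, the mean inhibition of test compounds on that plate plus 3 SD, cut at about 49% in these data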
#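 test system = CHO RD-HGA16 cells bearing hTAAR1 | replication = singlicate | controls = DMSO-only wells and EC80 β-PEA-stimulated wells | reagent = EC80 β-phenethylamine stimulus | read-out basis = percent inhibition of PEA-evoked calcium signal, max/basal emission ratio | schedule = seeding 17-24 h prior, 75-min 37 °C, 30-min RT dye loading | signal = kinetic Fluo-8 calcium fluorescence measurement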
# TAAR1 ag confirm: human TAAR1 agonists, retest of hits, confirmation, Fluo-8 calcium fluorescence, CHO RD-HGA16 cells. shares compounds with TAAR1 agonist. scaled: DMSO 0%, maximal phenethylamine 100%. activation, % at 3 µM. hit rate 82% among 2,400. AID 651783, 2012;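 active = activation above a cutoff set at the run's mean compound activation plus 3 SD, cut at about 39% in these data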
# Ga16 ag counter: nonselective calcium mobilization agonists, CHO-Ga16 cells, counter-screen for hTAAR1 agonist project, cell-based, fluorescence, CHO-Ga16 parental line; hit rate 50% among 2,400; activation, % at 3 µM; shares compounds with TAAR1 agonist; Fluo-8 calcium fluorescence; normalized to maximal ATP response, DMSO zero;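 active = activation above the run cutoff, the mean activation over all tested wells plus 3 SD, cut at about 12% in these data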
# TAAR1 desensitize: TAAR1 desensitization by agonist hits, confirmation, counter-screen for TAAR1 agonist project, cell-based, fluorescence, tachyphylaxis; shares compounds with TAAR1 agonist; CHO RD-HGA16 hTAAR1, Fluo-8 calcium, beta-PEA response inhibition; inhibition, % at 3 µM; hit rate 46% among 2,400;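 active = inhibition above the run cutoff, the mean inhibition of all test compounds plus 3 SD, cut at about 49% in these data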;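 note: beta-PEA stimulus applied at its EC80; loss of beta-PEA calcium signal after compound pretreatment read as receptor desensitization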
# Ga16 antag count: inhibition of ATP-evoked calcium response in CHO-Ga16 cells, counter-screen for TAAR1 agonist project, cell-based, fluorescence. CHO-Ga16 ATP-induced calcium, Fluo-8 fluorescence. inhibition, % at 3 µM. shares compounds with TAAR1 agonist. hit rate 39% among 2,400;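 active = inhibition above the plate's mean compound inhibition plus 3 SD, computed per plate, cut at about 22% in these data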
# Hits are given with their value; n = inactive; x = not tested or not shown.
SMILES,OXTR potentiate,OXTR agonist,TAAR1 agonist,V1aR counter,TAAR1 antagonist,TAAR1 ag confirm,Ga16 ag counter,TAAR1 desensitize,Ga16 antag count
CC(NCc1ccc(OCc2ccc(Cl)cc2)cc1)C(O)c1ccccc1 (stereo unspecified),n,n,52.4,n,n,38.9,26.9,48.6,39.9
O=C(COC(=O)/C=C/c1ccco1)NCc1ccco1,n,n,n,n,n,x,x,x,x
COc1cc(CNc2ncnc3c2ncn3[C@H]2CN(CCc3ccccc3)C[C@@H](CO)O2)cc(OC)c1OC,x,x,59.0,x,n,63.8,n,n,n
O=C(Nc1nc2c(Cl)ccc(Cl)c2s1)c1ccco1,n,n,113.9,n,70.0,107.2,88.7,92.0,61.8
O=C(CNC(=O)c1ccc(F)cc1)N/N=C/c1cc(Br)ccc1OCc1ccccc1,n,n,n,n,n,x,x,x,x
COc1ccc(C2(c3ccc(OC)cc3)NC(=O)N(CC(=O)NC3(C#N)CCCCC3)C2=O)cc1,n,n,n,n,n,x,x,x,x
O=C(N/N=C/c1cccnc1)c1cc(-c2cccs2)nc2ccccc12,n,n,n,n,n,x,x,x,x
COCCNc1ncnc2c1ncn2[C@H]1CN(CCc2ccccc2)C[C@@H](CO)O1,x,x,46.0,x,n,47.8,n,n,n
Cc1ccc(NS(=O)(=O)c2ccc(NC(=O)N3CCCCC3)cc2)cc1,n,n,52.5,n,n,46.0,13.9,n,n
O=C(NNC(=S)NC(=O)c1sc2ccccc2c1Cl)c1ccc(Cl)cc1,n,45.7,90.5,56.8,49.9,163.0,140.6,106.5,103.0
CC(=O)n1cc([C@@H]2C=C(C(=O)N3CCN(C)CC3)O[C@H](OCc3ccc(CO)cc3)C2)c2ccccc21,n,n,n,n,n,x,x,x,x
CC(Oc1ccc(Cl)cc1)C(=O)Nc1cccc(S(=O)(=O)N2CCCC2)c1 (stereo unspecified),x,x,n,x,n,x,x,x,x
O=C(O)c1ccc(NC(=O)c2cccc(N3C(=O)C4C5CCC(C5)C4C3=O)c2)cc1 (stereo unspecified),n,n,n,n,n,x,x,x,x
O=C(Cc1ccccc1)NNc1c2ccccc2nc2ccccc12,n,n,n,n,n,x,x,x,x
CCOC(=O)C1CCN(C(=O)Cn2c(=O)c3cccn3c3cccnc32)CC1,n,n,n,n,n,x,x,x,x
O=C(CSCc1c(F)cccc1Cl)NCCc1ccccc1,n,n,43.0,n,n,79.5,n,n,n
CCCCC1OC(CCc2ccccc2)CC2=C1C(=O)OC(C)(C)O2 (stereo unspecified),x,x,n,x,n,x,x,x,x
Cc1cccc(NS(=O)(=O)c2cccc(C(=O)NCC(c3ccc(F)cc3)N3CCOCC3)c2)c1 (stereo unspecified),x,x,n,x,n,x,x,x,x
Cc1ccc(Nc2cc(C)nc(N3CCOCC3)n2)cc1,n,n,41.5,n,n,n,n,n,n
Fc1ccc(-c2nc3ccccn3c2NCc2ccc3c(c2)OCO3)cc1,n,n,n,n,n,x,x,x,x
COc1cccc(-c2cc(C(=O)Nc3cnn(Cc4ccccc4C)c3)no2)c1,n,n,n,n,n,x,x,x,x
Cc1cccc(C(=O)NC(=S)NNC(=O)c2ccc(Cl)cc2)c1,n,98.2,170.5,112.5,104.3,159.2,121.0,106.8,93.0
CC(Oc1ccc(Cl)cc1)C(=O)Nc1ccc(S(=O)(=O)N2CCOCC2)cc1 (stereo unspecified),n,30.4,110.5,27.6,n,114.3,72.2,74.8,42.2
Cc1cc(C)n(CC(=O)O)c(=O)c1[N+](=O)[O-],n,n,n,n,n,x,x,x,x
N=c1n(Cc2ccccc2)c2ccccc2n1CC(O)COc1ccccc1 (stereo unspecified),n,n,n,n,n,x,x,x,x
SMILES,OXTR potentiate,OXTR agonist,TAAR1 agonist,V1aR counter,TAAR1 antagonist,TAAR1 ag confirm,Ga16 ag counter,TAAR1 desensitize,Ga16 antag count
COc1ccc(S(=O)(=O)N2CCOC2CNC(=O)C(=O)NCCc2ccccc2)cc1 (stereo unspecified),n,n,n,n,n,x,x,x,x
CC(OC(=O)CCN1C(=O)C2CC=CCC2C1=O)C(=O)Nc1cccc(C#N)c1 (stereo unspecified),n,n,n,n,n,x,x,x,x
CC1CCCCN1C(=S)NCCc1ccccc1 (stereo unspecified),n,n,46.6,n,n,n,n,n,n
Cc1cc(N/N=C/c2ccccc2O)nc(N2CCOCC2)n1,n,n,42.7,n,n,66.1,n,81.5,n
CNCCc1ccccn1,n,n,81,n,58,92,n,82,n
Cn1c(C(=O)OCC(=O)NCCc2ccccc2)cc2sccc21,n,n,98,n,n,n,n,n,n
CCN(CC)CCn1c2c(c(SCC(=O)Nc3nc4ccccc4s3)nc1=O)CCC2,n,n,n,n,n,x,x,x,x
CC(Cc1ccccc1)N/C=C1\CC(=O)NC1=O (stereo unspecified),n,n,74.1,n,52.6,71.7,n,n,n
CCc1ccc(/C=N/Nc2ncnc3nc[nH]c23)cc1,n,n,n,n,n,x,x,x,x
CC(C)NS(=O)(=O)c1ccc(NC(=O)C(C)Oc2ccc(C(=O)c3ccccc3)cc2)cc1 (stereo unspecified),n,54.0,122.9,66.2,105.2,121.6,84.5,104.5,85.6
COc1ccc(C(=O)NNC(=S)NC(=O)c2ccc(Cl)cc2)cc1,n,71.5,176.2,76.5,106.4,141.2,116.7,102.1,85.7
COc1cccc(N2CCN(C3C4CC5CC(C4)CC3C5)CC2)c1 (stereo unspecified),n,n,41.0,n,n,56.4,19.2,n,n
Clc1ccc(OCCNCCc2ccccc2)cc1,n,n,80.5,n,n,91.8,n,75.3,n
CCN(CC)c1ccc(C=C2SC(=S)NC2=O)cc1,x,x,120.3,x,105.3,97.1,104.0,100.8,97.6
O=C(NCCc1ccccc1)c1ccc(CS(=O)(=O)Cc2ccccc2F)o1,n,n,55.5,n,n,83.3,n,66.4,n
Cc1cc(=O)cc(C)n1-c1ccccc1Br,n,n,n,n,n,x,x,x,x
COc1cc(C(=O)OCC(=O)NCc2ccc(F)cc2)ccc1OCC(C)C,n,n,n,n,n,x,x,x,x
